For experiment [1], the target named is T1, NAD-dependent protein deacetylase sirtuin-1 (Homo sapiens) (UniProt Q96EB6).
T1 sequence (whole entry): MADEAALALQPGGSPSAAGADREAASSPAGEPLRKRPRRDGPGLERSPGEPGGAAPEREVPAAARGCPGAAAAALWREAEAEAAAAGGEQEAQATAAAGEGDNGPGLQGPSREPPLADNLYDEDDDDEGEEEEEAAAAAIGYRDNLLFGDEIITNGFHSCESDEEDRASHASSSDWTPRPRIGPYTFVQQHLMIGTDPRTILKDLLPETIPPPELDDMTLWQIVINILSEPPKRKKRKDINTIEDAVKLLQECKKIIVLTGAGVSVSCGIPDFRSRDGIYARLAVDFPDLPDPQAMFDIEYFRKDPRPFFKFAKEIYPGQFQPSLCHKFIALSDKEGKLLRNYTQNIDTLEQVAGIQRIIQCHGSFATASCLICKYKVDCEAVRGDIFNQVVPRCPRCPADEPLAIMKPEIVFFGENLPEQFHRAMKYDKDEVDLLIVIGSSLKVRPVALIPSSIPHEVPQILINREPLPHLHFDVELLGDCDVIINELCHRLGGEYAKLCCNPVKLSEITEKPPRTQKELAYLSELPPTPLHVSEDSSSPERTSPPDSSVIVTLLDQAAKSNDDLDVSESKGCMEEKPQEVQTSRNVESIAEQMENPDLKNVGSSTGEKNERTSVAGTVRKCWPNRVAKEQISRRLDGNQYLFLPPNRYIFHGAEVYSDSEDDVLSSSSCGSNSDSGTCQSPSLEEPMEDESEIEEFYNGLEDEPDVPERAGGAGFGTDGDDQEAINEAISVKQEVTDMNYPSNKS
The experiment in a line: Inhibition of SIRT1.

Experiment [2] is described as follows: Inhibition of alcohol dehydrogenase.
For experiment [3], the target named is Poly(ADP-ribose) glycohydrolase (Homo sapiens) (UniProt Q86W56). Description: Inhibition of PARG using [alpha-32P]ADP-ribose polymers up to 500 uM after 5 mins by TRAP assay.
Experiment [4] addresses Poly [ADP-ribose] polymerase 1 (Homo sapiens, UniProt P09874). Description: Inhibition of PARP-1 using [32P]-NAD+ after 15 mins.
In experiment [5] the target is Poly(ADP-ribose) glycohydrolase (Homo sapiens) (UniProt Q86W56). Description: Inhibition of PARG using [alpha-32P]ADP-ribose polymers at 500 uM after 5 mins by TRAP assay.
The nature of experiment [6]: Selectivity ratio of IC50 for PARP-1 to IC50 for PARG.
Experiment [7] concerns the target PARP 1, 2 and 3 (Homo sapiens) (UniProt P09874+Q9Y6F1+Q9UGN5). The experiment in a line: Inhibition of PARP in human SCC25 cells assessed as inhibition of MNNG-induced NAD(H) depletion at 1 mM preincubated for 5 mins before MNNG challenge measured after 30 mins. In kind it is cell-based. The conditions noted are these: SCC-25. In short, it runs like this: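 SCC-25 cells (90% confluent, 35 mm dishes) pretreated 5 min with compound, then 5 μg/mL MNNG for 30 min; HClO4 extraction, KOH/KH2PO4 neutralization; NAD by enzymatic cycling (alcohol dehydrogenase, phenazine ethosulfate, MTT, 37°C 30 min), A570; normalized to cell protein.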

The target in experiment [8] is Poly(ADP-ribose) glycohydrolase (Homo sapiens) (UniProt Q86W56). The conditions noted are these: SCC-25, 1 mM.
The target is the same in experiment [9]. The conditions noted are these: SCC-25, 1 mM. The source holds these as a separate data set.
For experiment [10] the target is unchanged. The conditions noted are these: SCC-25, 1 mM. This is another data set of the same source.
Experiment [11] shares this target. The experiment in a line: Inhibition of PARG in human SCC25 cells assessed as inhibition of MNNG-induced poly(ADP-ribose) formation at 1 mM after 20 mins by chemiluminescent ELISA. In kind it is cell-based. The note with it: SCC-25. An outline of the steps:
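SCC-25 cells at 90% confluence in 35 mm dishes; 5 μg/mL MNNG used to induce PAR; lysed in buffer with 1% SDS; ADP-ribose polymers quantified by chemiluminescent ELISA (kit protocol, minor changes); PAR normalized to cell count.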

Activity calls are given as the source filed them. No cut-off for these calls is given here.

Poly [ADP-ribose] polymerase 1, sequence (P09874 whole entry): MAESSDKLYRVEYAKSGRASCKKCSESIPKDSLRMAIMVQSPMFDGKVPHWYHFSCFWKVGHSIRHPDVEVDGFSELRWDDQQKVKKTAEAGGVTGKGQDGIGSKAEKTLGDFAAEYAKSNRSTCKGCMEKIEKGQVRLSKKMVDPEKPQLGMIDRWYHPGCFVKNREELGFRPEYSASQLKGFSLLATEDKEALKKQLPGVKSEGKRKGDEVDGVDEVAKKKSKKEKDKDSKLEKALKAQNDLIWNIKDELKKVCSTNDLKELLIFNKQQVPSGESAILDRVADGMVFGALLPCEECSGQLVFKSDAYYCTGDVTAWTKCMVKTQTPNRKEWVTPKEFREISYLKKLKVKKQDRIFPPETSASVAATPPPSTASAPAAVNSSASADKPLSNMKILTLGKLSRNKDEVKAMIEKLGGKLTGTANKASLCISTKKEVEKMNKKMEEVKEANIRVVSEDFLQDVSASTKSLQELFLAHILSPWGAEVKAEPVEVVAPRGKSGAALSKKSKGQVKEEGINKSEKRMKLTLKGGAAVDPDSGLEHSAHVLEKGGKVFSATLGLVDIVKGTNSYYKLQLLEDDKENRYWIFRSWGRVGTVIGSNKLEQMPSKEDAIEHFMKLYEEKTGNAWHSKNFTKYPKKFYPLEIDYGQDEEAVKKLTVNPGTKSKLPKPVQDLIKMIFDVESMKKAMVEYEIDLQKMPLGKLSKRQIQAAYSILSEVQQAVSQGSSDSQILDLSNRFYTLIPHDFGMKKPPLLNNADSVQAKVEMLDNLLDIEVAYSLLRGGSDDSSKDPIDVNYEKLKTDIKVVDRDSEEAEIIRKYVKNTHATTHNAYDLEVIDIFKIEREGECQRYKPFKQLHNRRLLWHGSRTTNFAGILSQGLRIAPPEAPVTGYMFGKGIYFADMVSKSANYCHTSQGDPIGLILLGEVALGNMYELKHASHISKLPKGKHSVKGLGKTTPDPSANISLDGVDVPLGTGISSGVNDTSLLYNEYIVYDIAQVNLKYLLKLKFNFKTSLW
Poly(ADP-ribose) glycohydrolase (Homo sapiens), sequence (Q86W56 whole entry, looked up): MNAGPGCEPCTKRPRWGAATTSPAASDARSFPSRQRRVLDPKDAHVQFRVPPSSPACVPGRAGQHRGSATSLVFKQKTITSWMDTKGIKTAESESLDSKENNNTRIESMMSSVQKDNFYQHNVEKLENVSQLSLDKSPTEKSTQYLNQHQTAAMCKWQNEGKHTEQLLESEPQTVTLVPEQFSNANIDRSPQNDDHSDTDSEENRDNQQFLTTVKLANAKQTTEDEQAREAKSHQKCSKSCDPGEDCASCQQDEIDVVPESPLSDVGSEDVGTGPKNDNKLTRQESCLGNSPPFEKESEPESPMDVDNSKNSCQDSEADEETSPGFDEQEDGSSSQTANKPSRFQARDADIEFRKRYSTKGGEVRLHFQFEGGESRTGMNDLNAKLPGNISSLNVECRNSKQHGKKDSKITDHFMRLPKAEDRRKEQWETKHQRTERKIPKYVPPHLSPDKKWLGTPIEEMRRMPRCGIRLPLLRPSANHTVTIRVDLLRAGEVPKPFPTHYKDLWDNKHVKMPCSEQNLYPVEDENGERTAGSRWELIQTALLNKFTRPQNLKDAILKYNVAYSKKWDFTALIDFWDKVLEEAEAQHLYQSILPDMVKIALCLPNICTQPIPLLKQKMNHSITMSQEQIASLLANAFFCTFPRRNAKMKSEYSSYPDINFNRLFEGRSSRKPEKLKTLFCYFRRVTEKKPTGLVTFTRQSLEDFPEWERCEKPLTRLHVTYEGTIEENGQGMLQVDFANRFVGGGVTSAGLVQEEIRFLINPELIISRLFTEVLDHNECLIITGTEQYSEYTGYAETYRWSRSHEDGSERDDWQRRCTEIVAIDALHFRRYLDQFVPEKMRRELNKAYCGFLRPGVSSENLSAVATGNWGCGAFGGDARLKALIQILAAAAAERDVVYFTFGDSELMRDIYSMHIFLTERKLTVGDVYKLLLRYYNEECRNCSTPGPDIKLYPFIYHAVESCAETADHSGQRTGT

For `O=C(Nc1ccc(Oc2ccc3ccccc3c2)cc1)c1cc(Cl)cc(Cl)c1O`, the inhibition result in [1] and in experiment [2] was “inactive” in each case.
Consider `O=C(Nc1ccc(Oc2ccccc2)c(Cl)c1)c1cc(Cl)cc(Cl)c1O`, for which the inhibition entry in experiment [1] and in experiment [2] was “inactive” throughout.
As for `O=C(Nc1ccc(Oc2ccc3ccccc3c2)c(Cl)c1)c1cccc(Cl)c1O`, the inhibition result in [1] and in [2] was “inactive” each time.
With `Oc1c(Cl)cc(Cl)cc1/C=N/c1ccc(Oc2ccc3ccccc3c2)c(Cl)c1`, the inhibition entry in experiment [3], in experiment [1] and in experiment [2] was “inactive” throughout.
On to `Cc1cc(NC(=O)c2cc(Cl)cc(Cl)c2O)ccc1Oc1ccc2ccccc2c1`, for which the inhibition entry in experiment [1] and in [2] was “inactive” throughout.
Compound `Cc1ccc(C(C)C)c(Br)c1Oc1ccc(Cl)cc1NC(=O)c1cc(Cl)cc(Br)c1O` gave an IC50 in experiment [4] of 78 µM. The inhibition result in experiment [1] and in [2] was “inactive” in each case.
Consider `Cc1ccc(Oc2ccc(NC(=O)c3cc(Cl)cc(Cl)c3O)cc2Cl)cc1`, for which the inhibition result in [1] and in experiment [2] was “inactive” throughout.
Turning to `Cc1ccccc1NC(=O)c1cc(Cl)cc(Cl)c1O`, the inhibition result in experiment [1] and in experiment [2] was “inactive” in each case. This compound also gave an inhibition in experiment [5] of 10%.
`Cc1cccc(NC(=O)c2cc(Cl)cc(Cl)c2O)c1`: the inhibition result in [1] and in experiment [2] was “inactive” each time. The same compound came in with an inhibition in [5] of 10%.
In turn, `O=C(Nc1ccc(Oc2cc3ccccc3cc2Br)c(Cl)c1)c1cc(Cl)cc(Cl)c1O` returned an IC50 in experiment [4] of 123 µM. For the same compound, the Ratio IC50 in experiment [6] turned out to be 15. In addition, the inhibition entry in experiment [1] and in experiment [2] was “inactive” each time.
Turning to `O=C(Nc1ccc(O)c(Cl)c1)c1cc(Cl)cc(Cl)c1O`, the inhibition result in experiment [1] and in experiment [2] was “inactive” each time. In [5], this compound yielded an inhibition below 10%.
With `Nc1ncnc2c1ncn2[C@@H]1O[C@H](CO[P@](=O)(O)O[P@@](=O)(O)OC[C@H]2NC[C@H](O)[C@@H]2O)[C@@H](O)[C@H]1O` [ADENOSINE DIPHOSPHATE (HYDROXYMETHYL)PYRROLIDINEDIOL], the IC50 in [4] was above 1000 µM.
In [4], `O=C(Nc1cccc(Cl)c1)c1cc(Cl)cc(Cl)c1O` came in with an IC50 of 500 µM. Also, the inhibition result in experiment [1] and in experiment [2] was “inactive” in each case.
For `O=C(O)c1ccccc1C(=O)Nc1ccc(Oc2ccc3ccccc3c2)c(Cl)c1`, the IC50 in experiment [4] amounted to 66 µM. Also, the inhibition result in experiment [1] and in experiment [2] was “inactive” throughout.
With `O=C(Nc1ccc(Cl)cc1)c1cc(Cl)cc(Cl)c1O`, the inhibition entry in [1] and in experiment [2] was “inactive” in each case. For the same compound, the inhibition result in [7] is “Active”.
For the compound `O=C(Nc1ccc(Oc2ccc3ccccc3c2)c(Cl)c1)c1cc(Cl)cc(Cl)c1O`, in experiment [4], the IC50 came to 120 µM. Besides, the inhibition result in experiment [1] and in [2] was “inactive” throughout. Moreover, the inhibition in experiment [7] amounted to 40%. The inhibition entry in [8], in experiment [9] and in experiment [10] was “Active” each time.
`Cc1ccc(NC(=O)c2cc(Cl)cc(Cl)c2O)cc1`: the inhibition result in experiment [1] and in experiment [2] was “inactive” in each case. In experiment [5], this compound gave an inhibition of 10%.
On to `NC(=O)c1cc(Cl)cc(Cl)c1O`, for which the inhibition entry in experiment [1] and in experiment [2] was “inactive” throughout. The inhibition entry in experiment [7] was “Active”. Also, the inhibition in [5] was below 10%.
As to `O=C(Nc1cc(Cl)ccc1Oc1ccc2ccccc2c1Cl)c1cc(Cl)cc(Br)c1O`, the inhibition entry in [1] and in experiment [2] was “inactive” each time.
`O=C(Nc1ccccc1Cl)c1cc(Cl)cc(Cl)c1O`: inhibition in experiment [4] was half-maximal at 500 µM (IC50). The inhibition result in [1] and in experiment [2] was “inactive” in each case. This compound displayed an inhibition in experiment [5] of 10%.
In turn, `NC(=O)c1ccccc1` [BENZAMIDE] registered an IC50 in experiment [4] of 5.4 µM. For the same compound, the inhibition entry in experiment [7] and in [11] was “Active” in each case.
With `COc1c(Cl)cc(Cl)cc1C(=O)Nc1ccc(Oc2ccc3ccccc3c2)c(Cl)c1`, the inhibition result in [3], in [1] and in experiment [2] was “inactive” throughout.
As for `O=C(Nc1ccc(Oc2ccc3ccccc3c2)c(F)c1)c1cc(Cl)cc(Cl)c1O`, the inhibition result in experiment [1] and in experiment [2] was “inactive” in each case.
Consider `O=C(Nc1ccc(Oc2ccc3ccccc3c2)c(Cl)c1)c1cc(Cl)cc(Cl)c1`, for which the inhibition entry in [3], in [1] and in experiment [2] was “inactive” throughout. Also, the inhibition entry in [7] was “Active”.
Regarding `O=C(Nc1ccc(Oc2ccc3ccccc3c2)c(Cl)c1)c1cc(Cl)ccc1O`, the inhibition result in experiment [1] and in experiment [2] was “inactive” each time.
As to `O=C(Nc1ccccc1)c1cc(Cl)cc(Cl)c1O`, the inhibition entry in experiment [1] and in [2] was “inactive” throughout. Besides, the inhibition in experiment [5] is below 10%.
Take `Oc1c(Cl)cc(Cl)cc1CNc1ccc(Oc2ccc3ccccc3c2)c(Cl)c1`: the inhibition entry in experiment [3], in experiment [1] and in experiment [2] was “inactive” each time.
With `O=C(Nc1ccc(Oc2ccc3ccccc3c2)c(Cl)c1)c1ccccc1O`, the inhibition result in experiment [1] and in experiment [2] was “inactive” in each case.
In the case of `O=C(Nc1ccc(Oc2ccc3ccccc3c2)c(C(F)(F)F)c1)c1cc(Cl)cc(Cl)c1O`, the inhibition result in experiment [1] and in experiment [2] was “inactive” throughout.
Take `CN(C(=O)c1cc(Cl)cc(Cl)c1O)c1ccc(Oc2ccc3ccccc3c2)c(Cl)c1`: the inhibition result in [1] and in experiment [2] was “inactive” throughout.

Values taken from ChEMBL document CHEMBL1811898, “Discovery and structure-activity relationships of modified salicylanilides as cell permeable inhibitors of poly(ADP-ribose) glycohydrolase (PARG)” (J Med Chem, 2011).
